Peptide text beside a SMILES is read from it.
How the values were obtained:
[1] = system: mixed P. aeruginosa–S. aureus biofilms; test: Clearance of established biofilm; format: cell-based, Pseudomonas aeruginosa + Staphylococcus aureus; details: concentrations <32 μM in PBS, 24 h, 37°C; crystal violet, 595 nm
Method in brief: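 Preformed mixed P. aeruginosa–S. aureus biofilms were treated with the test compound, with gentamicin as comparator. Residual biomass was stained with crystal violet, and the solubilised dye was read spectrophotometrically at 595 nm. Results are expressed as biofilm percentage. The assay was run in both 96-well round-bottom plates and round-bottom tubes.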

[2] = system: nude mice; test: In vivo safety assay; parameters: species or system mouse; details: 10 mg/kg or 20 mg/kg subcutaneously, 24 h after injection
Method in brief: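 Twelve 6-week-old female athymic NU/NU nude mice were randomised into 3 groups of 4. Groups received 10 or 20 mg/kg test compound injected subcutaneously into the back skin. Serum was assayed for ALT, AST, urea, CREA and UA. Heart, liver, spleen, lung and kidney were examined histologically by H&E. Error bars are SD from 3 biological replicates.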

SMILES	Effect on preestablished mixed biofilm [1]	Histological examination of heart, liver, spleen, kidneys, lungs (H&E) [2]	Serum levels of ALT, AST, UA, urea and CREA [2]
CNC(C)C1CCC(N)C(OC2C(N)CC(N)C(OC3OCC(C)(O)C(NC)C3O)C2O)O1 (stereo not drawn) [Gentamicin, gentamicin]	little impact	–	–
NCCCC[C@H](NC(=O)[C@H](CCCCN)NC(=O)[C@H](Cc1c[nH]c2ccccc12)NC(=O)[C@H](CCCCN)NC(=O)[C@H](CCCCN)NC(=O)[C@H](Cc1c[nH]c2ccccc12)NC(=O)[C@@H](N)Cc1c[nH]c2ccccc12)C(=O)N[C@@H](Cc1c[nH]c2ccccc12)C(=O)N[C@@H](Cc1c[nH]c2ccccc12)C(N)=O [Peptide K6] (H-WWKKWKKWW-NH2)	–	no abnormalities	within normal range

Reference: article PMC9942841 (Proceedings of the National Academy of Sciences of the …, 2023)
